Test results reported in publication PMC3276691 (Journal of Medicinal Chemistry, 2012).

Tests used:
TLR7 [1] = assay: Inhibition of TLR7-mediated cytokine and chemokine production in hPBMCs; type: cell-based; settings: Homo sapiens, 12 h, read-out: IC50, inhibition of TLR7-induced cytokine and chemokine release
TLR8 [2] = assay: Inhibition of TLR8-mediated cytokine and chemokine production in hPBMCs; type: cell-based, human; settings: 12 h, proinflammatory cytokines (Fig. 4)
TLR8 [3] = assay: Schild plot analysis of inhibition of TLR8-induced activation; type: cell-based, human; settings: CL075 TLR8-specific agonist, checker-board format
TLR7 [4] = assay: Schild plot analysis of inhibition of TLR7-induced activation; type: cell-based, human; settings: imidazoquinoline TLR7-specific agonist, checker-board format
[5] = test system: human peripheral blood mononuclear cells; assay: IFN-α induction in human PBMCs; type: cell-based; settings: hPBMCs, 12 h, graded concentrations
Outline: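 PBMCs from healthy donors, isolated by Ficoll-Hypaque gradient centrifugation and stimulated with graded concentrations of test compound for 12 h. Supernatants collected by centrifugation and diluted 1:20. IFN-α measured in triplicate by high-sensitivity human IFN-α-specific ELISA.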

IC50 (TLR7 [1]) [µM] | SMILES | Inhibition of TNF-α and IL-1β production (TLR8 [2]) | Schild plot slope, TLR8 inhibition (TLR8 [3]) | Schild plot slope, TLR7 inhibition (TLR7 [4]) | IFN-α induction [5]
0.05 to 0.3 | Nc1nc2ccccc2c2c1nc(CCCc1nc3c(N)nc4ccccc4c3n1Cc1ccccc1)n2Cc1ccccc1 [Compound 4a, 2,2′-(propane-1,3-diyl)bis(1-benzyl-1H-imidazo[4,5-c]quinolin-4-amine)] | potently inhibits | 0.51 | 1.12 | 
 | CCN(CC)CCCC(C)Nc1ccnc2cc(Cl)ccc12 (stereo not drawn) [Chloroquine, chloroquine, reference compound] | feeble inhibitor |  |  | 
 | CCCCc1nc2c(N)nc3ccccc3c2n1Cc1ccc(CNC(=O)CCCCCCCCCCC(=O)NCc2ccc(Cn3c(CCCC)nc4c(N)nc5ccccc5c43)cc2)cc1 [Compound 10c] |  |  |  | most potent
